Measurements published in ChEMBL document CHEMBL1141420, “Towards a new generation of potential antipsychotic agents combining D2 and 5-HT1A receptor activities” (J Med Chem, 2007).
Calls of active or inactive are those of the source. The rule behind the calls is not given here.

How the values were obtained:
Rattus norvegicus [1] = assay: Normalizing effect on methylphenidate-induced behaviours in ip dosed rat after 30 min; format: functional; conditions: for ED50: 0.5 h
Procedure, shortened: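 Rats given methylphenidate 40 mg/kg i.p. plus compound i.p. (10 mL/kg; doses as free base), seven per dose. Over 10 min starting 30 min after injection, locomotion, rearing, sniffing, gnawing and licking scored in 10 s observations repeated 10 times. Normalization judged against saline and methylphenidate controls.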

[2] = target: T1, 5-hydroxytryptamine receptor 1A (Rattus norvegicus, UniProt P19327); assay: Displacement of [3H]OH-DPAT from rat cortex 5HT1A receptor
T1 sequence (P19327 whole entry): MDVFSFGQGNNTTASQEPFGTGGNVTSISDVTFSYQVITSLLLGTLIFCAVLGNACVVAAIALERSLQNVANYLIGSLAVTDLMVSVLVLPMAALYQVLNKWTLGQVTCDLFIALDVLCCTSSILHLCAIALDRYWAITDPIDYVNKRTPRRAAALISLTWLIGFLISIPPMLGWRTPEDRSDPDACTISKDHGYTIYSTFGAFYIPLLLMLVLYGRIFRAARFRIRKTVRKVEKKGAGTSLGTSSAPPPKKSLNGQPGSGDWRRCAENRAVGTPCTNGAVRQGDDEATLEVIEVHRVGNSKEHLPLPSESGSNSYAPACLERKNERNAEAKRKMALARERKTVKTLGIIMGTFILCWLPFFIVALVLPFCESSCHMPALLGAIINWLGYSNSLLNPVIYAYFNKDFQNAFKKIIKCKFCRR

[3] = target: T2, 5-hydroxytryptamine receptor 1A (Homo sapiens, UniProt P08908); assay: Agonist activity at human 5HT1A receptor in HeLa cells assessed as stimulation of [35S]GTP-gamma-S binding; format: functional, cell-based
T2 sequence (P08908 whole entry): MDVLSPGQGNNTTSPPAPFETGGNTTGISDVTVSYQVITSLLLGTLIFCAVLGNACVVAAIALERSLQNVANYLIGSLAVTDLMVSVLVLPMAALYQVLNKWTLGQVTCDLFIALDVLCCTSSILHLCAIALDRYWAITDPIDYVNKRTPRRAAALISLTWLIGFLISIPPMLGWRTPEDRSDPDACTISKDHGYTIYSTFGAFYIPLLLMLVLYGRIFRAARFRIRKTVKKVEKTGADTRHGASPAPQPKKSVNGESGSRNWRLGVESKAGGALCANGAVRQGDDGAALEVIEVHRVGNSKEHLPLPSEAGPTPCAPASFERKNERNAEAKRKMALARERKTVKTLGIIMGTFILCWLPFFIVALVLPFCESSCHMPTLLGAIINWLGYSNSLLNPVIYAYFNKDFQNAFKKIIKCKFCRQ
Procedure, shortened: (§1)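 Membranes from HeLa cells expressing human 5-HT1A, prepared by homogenisation and 40 000 g spins in Hepes/EDTA, incubated with compound 1 h at 30 °C. [35S]GTPγS added at 0.1 nM final, then 30 min at 30 °C. Filtration and scintillation counting. Six concentrations from 10^-10 to 10^-5 M, triplicate, three experiments.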

[4] = target: T3, 5-hydroxytryptamine receptor 1A (Homo sapiens) (UniProt P08908); assay: Agonist activity at human 5HT1A receptor in HeLa cells assessed as stimulation of [35S]GTPgammaS binding relative to serotonin; format: functional, cell-based; procedure, shortened: as §1
T3 sequence (whole entry): T2 sequence (P08908 whole entry)

D(2) dopamine receptor = D(2) dopamine receptor (Rattus norvegicus, UniProt P61169); assay: Displacement of [3H]YM-09151-2 from rat striatum D2 receptor
Chain of D(2) dopamine receptor (P61169 whole entry): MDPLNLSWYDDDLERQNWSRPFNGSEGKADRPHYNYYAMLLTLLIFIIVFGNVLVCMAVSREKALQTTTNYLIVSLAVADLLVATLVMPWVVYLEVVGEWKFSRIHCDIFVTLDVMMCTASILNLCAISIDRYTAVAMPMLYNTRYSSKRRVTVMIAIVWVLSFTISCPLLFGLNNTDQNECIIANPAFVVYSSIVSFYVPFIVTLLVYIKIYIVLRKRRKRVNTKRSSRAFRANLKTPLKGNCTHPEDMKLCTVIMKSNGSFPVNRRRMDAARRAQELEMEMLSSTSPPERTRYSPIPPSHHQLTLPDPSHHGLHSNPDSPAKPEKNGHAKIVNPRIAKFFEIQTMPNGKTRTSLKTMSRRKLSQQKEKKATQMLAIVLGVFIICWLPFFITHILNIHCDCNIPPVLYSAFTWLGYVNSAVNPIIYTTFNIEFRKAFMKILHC

[5] = target: 5-hydroxytryptamine receptor 2A (Rattus norvegicus, UniProt P14842); assay: Displacement of [3H]ketanserin from rat cortex 5HT2A receptor
Chain of 5-hydroxytryptamine receptor 2A (P14842 whole entry): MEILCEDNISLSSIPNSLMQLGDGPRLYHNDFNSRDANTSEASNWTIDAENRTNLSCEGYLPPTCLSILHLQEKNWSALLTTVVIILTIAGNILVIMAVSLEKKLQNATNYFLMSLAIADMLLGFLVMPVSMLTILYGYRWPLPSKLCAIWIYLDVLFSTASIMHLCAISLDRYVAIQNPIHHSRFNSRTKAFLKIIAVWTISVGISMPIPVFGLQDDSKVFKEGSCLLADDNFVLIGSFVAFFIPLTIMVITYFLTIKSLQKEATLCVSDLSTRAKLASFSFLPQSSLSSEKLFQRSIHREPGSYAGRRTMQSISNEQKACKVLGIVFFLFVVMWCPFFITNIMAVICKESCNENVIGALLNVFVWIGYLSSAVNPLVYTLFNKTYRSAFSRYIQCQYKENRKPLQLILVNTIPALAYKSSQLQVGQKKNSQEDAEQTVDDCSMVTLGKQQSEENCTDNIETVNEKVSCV

Rattus norvegicus [6] = assay: Induction of catalepsy in ip dosed rat after 60 min by crossed-leg position test; format: functional; conditions: 1 h
Procedure, shortened: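 Rats dosed i.p. (10 mL/kg; doses as free base), seven per dose. From 60 min, hind limbs crossed over the ipsilateral forelimbs and time held recorded, up to 30 s. Repeated at 3 and 6 min and the three trials averaged. Incidence taken as catalepsy lasting 30 s.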

Rattus norvegicus [7] = assay: Induction of flat body posture in ip dosed rat after 15 min; format: functional; conditions: 0.25 h
Procedure, shortened: (§2)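 Rats given compound i.p. (10 mL/kg; doses as free base), five per dose, observed individually for 10 min from 15 min post-injection. LLR scored present if uninterrupted for ≥3 s, in 10 cycles; response was ≥1 positive score. FBP scored present only if seen over the whole period.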

Rattus norvegicus [8] = assay: Induction of lower lip retraction in ip dosed rat after 15 min; format: functional; conditions: 0.25 h; procedure, shortened: as §2
[9] = target: D(2) dopamine receptor (Rattus norvegicus) (UniProt P61169)
Chain of D(2) dopamine receptor (Rattus norvegicus) (P61169 whole entry): as the sequence (P61169 whole entry) above

Rattus norvegicus [10] = assay: Ratio of ED50 for catalepsy induction to ED50 for normalization in ip dosed rat; format: functional
Rattus norvegicus [11] = assay: Ratio of ED50 for LLR induction to ED50 for normalization in ip dosed rat; format: functional
Rattus norvegicus [12] = assay: Induction of forepaw treading in rat at 40 mg/kg, ip; format: functional, organism-based; parameters: dose 40 mg/kg

| Structure (SMILES) | Activity (Rattus norvegicus [1]) | Ki [2] | EC50 [3] | Emax [4] | Ki (D(2) dopamine receptor) | Ki [5] | ED50 (Rattus norvegicus [1]) | ED50 (Rattus norvegicus [6]) | ED50 (Rattus norvegicus [7]) | ED50 (Rattus norvegicus [8]) | pKb [9] | Ratio ED50 (Rattus norvegicus [10]) | Ratio ED50 (Rattus norvegicus [11]) | Activity (Rattus norvegicus [12]) |
| --- | --- | --- | --- | --- | --- | --- | --- | --- | --- | --- | --- | --- | --- | --- |
| C1=C(c2cccc(CNCCOc3cccc4c3OCCO4)c2)CCC1 | Active | 1.7 nM | 6.46 nM | 68.9% | 0.776 nM |  |  |  |  |  |  |  |  |  |
| C1=C(c2cncc(CNCCOc3cccc4c3OC3(CC3)C4)c2)CCC1 | Active | 3.63 nM | 2.63 nM | 78.5% | 0.447 nM |  |  |  |  |  |  |  |  |  |
| CC(C)Oc1ccccc1OCCNCc1cccc(C2=CCCCC2)c1 |  | 12.3 nM | 46.8 nM | 69.8% | 1.55 nM | 191 nM |  |  |  |  |  |  |  |  |
| CC(C)Oc1ccccc1OCCNCc1cccc(C2CC2)c1 |  | 61.7 nM | > 10000 nM |  | 0.603 nM | 110 nM |  |  |  |  |  |  |  |  |
| CC(C)Oc1ccccc1OCCNCc1cccc(-c2ccsc2)c1 |  | 34.7 nM | 67.6 nM | 47.7% | 0.275 nM | 347 nM |  |  |  |  |  |  |  |  |
| CC1(C)COc2c(OCCNCc3cccc(C4=CCCC4)c3)cccc21 | Active | 42.7 nM | 112 nM | 72.4% | 0.813 nM |  |  |  |  |  |  |  |  |  |
| CC(C)Oc1ccccc1OCCNCc1cccc(-c2ccco2)c1 |  | 67.6 nM | > 10000 nM |  | 0.339 nM | 372 nM |  |  |  |  |  |  |  |  |
| CCC1(C)Cc2cccc(OCCNCc3cccc(C4=CCCC4)c3)c2O1 (stereo unspecified) | Active | 5.5 nM | 32.4 nM | 77.7% | 11.5 nM |  |  |  |  |  |  |  |  |  |
| O=c1[nH]c2cccc(N3CCN(Cc4cccc(-c5ccccc5)c4)CC3)c2o1 [BIFEPRUNOX] |  | 64.6 nM | 324 nM | 60.8% | 1.55 nM | 3310 nM |  |  |  |  |  |  |  |  |
| O=C(CCCN1CCC(O)(c2ccc(Cl)cc2)CC1)c1ccc(F)cc1 [HALOPERIDOL] |  |  |  |  |  |  | 0.31 mg/kg | 0.3 mg/kg |  |  |  |  |  |  |
| CCCN(CCC)C1CCc2cccc(O)c2C1 (stereo unspecified) [8-OH-DPAT] |  |  |  | 82% |  |  | > 10 mg/kg | > 10 mg/kg | 0.28 mg/kg | 0.09 mg/kg |  |  |  |  |
| CC(C)Oc1ccccc1OCCNCc1cccc(C2CCCC2)c1 |  | 16.6 nM | 195 nM | 71.2% | 0.562 nM | 302 nM |  |  |  |  |  |  |  |  |
| CC(C)Oc1ccccc1OCCNCc1cccc(C2=CCCCCC2)c1 |  | 22.9 nM | 1550 nM | 86.5% | 3.09 nM | 1050 nM |  |  |  |  |  |  |  |  |
| Fc1ccc(-c2cncc(CNC[C@H]3CCc4ccccc4O3)c2)cc1 [SARIZOTAN] |  | 2.24 nM | 77.6 nM | 66.5% | 19.1 nM | 2140 nM |  |  |  |  |  |  |  |  |
| C1=C(c2cccc(CNCCOc3cccc4c3OCO4)c2)CCC1 |  | 20.9 nM | 135 nM | 70.7% | 2.57 nM |  |  |  |  |  |  |  |  |  |
| CC1(C)Oc2cccc(OCCNCc3cccc(C4=CCCC4)c3)c2O1 | Active | 9.55 nM | 24.5 nM | 90.6% | 1.23 nM |  |  |  |  |  |  |  |  |  |
| CC(C)Oc1ccccc1OCCNCc1cccc(-c2cccs2)c1 |  | 46.8 nM | > 10000 nM |  | 0.562 nM | 562 nM |  |  |  |  |  |  |  |  |
| CC(C)Oc1ccccc1OCCNCc1cccc(C2=CCCC2)c1 |  | 29.5 nM | 69.2 nM | 54% | 0.501 nM | 646 nM |  |  |  |  |  |  |  |  |
| Fc1ccc(-c2cncc(CN3CCN(c4cccc5c4OCCO5)CC3)c2)cc1 [ADOPRAZINE] |  | 2.29 nM | 5.89 nM | 45.3% |  | 724 nM | 1.4 mg/kg | > 40 mg/kg | 1.7 mg/kg | 0.32 mg/kg | 7.81 |  |  |  |
| CC(C)Oc1ccccc1OCCNCc1cccc(-c2ccccc2)c1 |  | 26.3 nM | 1410 nM | 73.9% | 0.195 nM | 724 nM |  |  |  |  |  |  |  |  |
| CC1(C)Cc2cccc(OCCNCc3cncc(C4=CCCC4)c3)c2O1 |  | 0.955 nM | 2.88 nM | 72.4% | 0.275 nM |  | 0.29 mg/kg | > 40 mg/kg | 4.7 mg/kg | 1.8 mg/kg | 9.29 | >137 | 6.2 | inactive |
| CC1(C)Cc2cccc(OCCNCc3cccc(C4=CCCC4)c3)c2O1 |  | 5.75 nM | 10 nM | 85.6% | 0.417 nM |  | 1.1 mg/kg | > 40 mg/kg | 32 mg/kg | 8.3 mg/kg | 8.29 | >36 | 7.5 | inactive |
| C1=C(c2cccc(CNCCOc3cccc4c3OC3(CC3)C4)c2)CCC1 | Active | 6.17 nM | 33.9 nM | 93.8% | 1.12 nM |  |  |  |  |  |  |  |  |  |
